FN deposit inh – inhibitors of fibronectin matrix deposition, primary screen, AH1F cells, Alexa488-fibronectin fluorescence, plate reader | AH1F fibroblasts, overnight | actives 0.086% (n = 350,000) | inhibition, % at 12.6 µM;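 active = mean inhibition across replicates of 30% or more, regardless of how many single replicates reach that level; inconclusive = mean under 30% yet at least half of replicates reach 30%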;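 also: positive control wells lacked labelled fibronectin entirely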
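Assay system: AH1F fibroblasts assembling fluorescent fibronectin matrix; Amount: 10000 AH1F cells per well; Buffer or medium: DMEM, 2% serum; Probe or stimulus: Alexa488-fibronectin, 24 nM final in well; Doses: single compound dose, delivered by pin transfer; Incubation: 1 h adhesion, overnight exposure; Measured by: fluorescence 485/525 nm; Read-out: fibronectin deposition inhibition.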
PAX8 inh HTS – inhibitors of PAX8-driven TPO luciferase reporter, primary screen, RMG-I cells, single concentration; SteadyGlo, 24 h; inhibition, % at 12.6 µM; actives 1.2% (n = 360,000); AID 652154, 2013;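 active = mean replicate inhibition at least 60% with every replicate also reaching 60%; inconclusive = only one of the two criteria is met; inactive = mean below 60% and not all replicates reaching 60%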;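 also: luciferase light reporting Pax8 driven TPO promoter activity; plate controls were median of neutral control wells for no effect and mitoxantrone controls for full effect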
PGC1a acetyl inh – inhibitors of PGC1a acetylation signal, primary screen, cell-based, U2OS, AlphaScreen, inhibitor mode; AlphaScreen anti-acetyl-lysine; with virally co-expressed GCN5 acetyltransferase; inhibition, % at 15.6 µM; actives 0.17% (n = 350,000);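 active = every replicate shows inhibition of at least 40%; inconclusive = mean inhibition at least 40% but some replicate below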;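 also: 0% = neutral control wells and 100% = positive control wells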
EWS-Fli inh – EWS/Fli-driven NR0B1 reporter inhibitors, primary screen, A673 cells, NR0B1 luciferase, luminescence, MLPCN library; actives 0.67% (n = 350,000); viability-normalised; AID 651661, 2012; inhibition, % at 12.6 µM;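 active = mean inhibition of at least 50% after viability correction, with every replicate also passing that limit; inconclusive = mean reaches 50% but only one of two replicates passes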;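 also: firefly luciferase signal divided by Alamar Blue viability fluorescence both relative to DMSO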
FGF22 binding – binders of human FGF22 protein, primary screen, FGF22 synaptogenesis inhibitor project, biophysical, thermal shift, single point | recombinant FGF22 thermal shift, SYPRO orange fluorescence; percent of sucrose octasulfate shift, DMSO zero | activity (Tm shift, normalised), % at 9.99 µM | actives 1.5% (n = 340,000) | AID 651658, 2012;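 active = mean Tm shift, scaled 0 neutral to 100 positive control, at about 1.3% or above, every replicate too, limit read from the data; inconclusive = no clear call, values can overlap the other calls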
Target sequence (Q9HCT0 whole entry, looked up): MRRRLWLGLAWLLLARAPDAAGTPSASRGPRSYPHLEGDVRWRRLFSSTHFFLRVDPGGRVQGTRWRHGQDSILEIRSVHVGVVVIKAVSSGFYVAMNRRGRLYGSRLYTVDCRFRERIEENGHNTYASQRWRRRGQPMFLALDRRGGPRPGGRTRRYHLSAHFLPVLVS
HIV Env fusion – inhibitors of HIV-1 Env-driven cell-cell fusion, primary screen, HeLa-JRFL effector, CEM21 target cells, luciferase | inhibition, % at 12.3 µM | actives 1.1% (n = 360,000);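 active = mean replicate inhibition score of at least 50 and every replicate individually at or above 50; inconclusive = only one of the two criteria met; inactive = mean below 50 and not all replicates reaching 50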;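 also: 0% = plate neutral controls and 100% = maraviroc near 300 nM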
* hit, by the source's call; ? = inconclusive; · = no result given; [ ] = remark or other dose. In the library only some 3.1% were active in any assay of this set; here they are far more common.

SMILES	FN deposit inh	PAX8 inh HTS	PGC1a acetyl inh	EWS-Fli inh	FGF22 binding	HIV Env fusion
CN1C(=O)c2cc(NC(=O)Cc3ccccc3)ccc2OC[C@H]2O[C@@H](CC(=O)O)CC[C@H]21	·	-12	1	-1	0	-4[16.7 µM]
C=C(C)C(=O)N1CC2(CC(c3cccc(NC(=O)c4ccccc4)c3)=NO2)C[C@@H]1C(N)=O (some centres undefined)	4	0	-4	-10	44*	·
CCCOc1ccc(/C=C/C(=O)Nc2ccc([N+](=O)[O-])cc2)cc1	3	27	·	·	·	68*
O=C(NCc1cccc(F)c1)[C@H]1[C@H](CO)[C@H]2Cn3c(ccc(-c4ccncc4)c3=O)[C@@H]1N2CC1CC1	0	0	·	-3	0	·
COc1cccc(NC(=O)N2C[C@H](O)COC[C@H]3O[C@@H](CC(=O)NC4CCCC4)CC[C@@H]32)c1	0	-4	2	-12	0	·
CNC(=O)C[C@@H]1CC[C@@H]2[C@H](COc3ccc(NC(=O)c4cccc(OC)c4)cc3C(=O)N2C)O1	0	-5	-6	-1	·	-9[16.7 µM]
CC1Sc2n(c3ccccc3[n+]2C)N=C1c1ccccc1 (centres undefined)	0	68*	·	·	·	60*
O=C(CCl)Nc1ccc(N=Nc2ccccc2)cc1	-9	-131	-101	-5	0	-33
O=P(OC1CCCCC1)(OC1CCCCC1)C(O)c1ccc(Cl)cc1Cl (centres undefined)	-5	·	-2	·	·	61*
C[C@H]1CN([C@@H](C)CO)C(=O)c2cc(NC(=O)Nc3ccccc3)ccc2O[C@@H]1CN(C)C(=O)Nc1ccc(C(F)(F)F)cc1	·	·	-2	16	0	-1[16.7 µM]
COc1ccc(C2CC(c3ccc4ccccc4c3)=NN2C(=O)CNC2CCCCC2)cc1 (centres undefined)	-3	1	·	9	0	-14
C[C@@H]1CCCCO[C@@H](CN(C)Cc2ccc(C(F)(F)F)cc2)[C@@H](C)CN([C@@H](C)CO)C(=O)c2cc(NC(=O)Nc3ccc(C(F)(F)F)cc3)ccc2O1	7	8	22	-11	0	27[16.7 µM]
COc1cccc(C#Cc2ccc([C@@H]3[C@@H](C#N)N(C(=O)C4CCCCC4)[C@H]3CO)cc2)c1	-13	77*	-22	1	0	25[16.7 µM]
Cc1[nH]c2ccc(F)cc2c1CCN(Cc1cccnc1)C(=S)Nc1cccc(F)c1	8	7	-16	-8	44*	33
C[C@H]1CN([C@@H](C)CO)S(=O)(=O)c2ccc(C3=CCCC3)cc2O[C@@H]1CN(C)S(C)(=O)=O	·	·	-9	24	·	11[16.7 µM]
COC(=O)C[C@@H]1CC[C@@H](NC(=O)Nc2ccc(C(F)(F)F)cc2)[C@H](CO)O1	3	16	-7	-32	0	-5[16.7 µM]
Cc1ccc(S(=O)(=O)N(C)C[C@@H]2Oc3ncc(-c4ccncc4)cc3C(=O)N([C@@H](C)CO)C[C@@H]2C)cc1	·	·	-10	19	0	7[16.7 µM]
CC(C)CNC(=O)c1cc([N+](=O)[O-])ccc1N1CCCCC1	4	14	-15	8	43*	8
Cc1onc(-c2c(F)cccc2Cl)c1C(=O)OCC(=O)NC(c1ccccc1)c1ccccc1	·	·	-42	·	·	93*
C[C@@H]1CCCCO[C@@H](CN(C)C(=O)c2ccncc2)[C@H](C)CN([C@@H](C)CO)C(=O)c2cc(NS(C)(=O)=O)ccc2O1	·	·	9	-10	0	-8[16.7 µM]
O=C(Nc1cccc(S(=O)(=O)N2CCCCC2)c1)c1ccc([N+](=O)[O-])o1	4	76*	-226	42	0	-121
C[C@H](CO)N1C[C@H](C)[C@@H](CN(C)Cc2ccc(Oc3ccccc3)cc2)Oc2ccc(NC(=O)c3ccncc3)cc2C1=O	13	-19	3	-8	·	9[16.7 µM]
C[C@@H]1CCCCO[C@@H](CN(C)C(=O)Nc2ccc(F)cc2)[C@H](C)CN([C@H](C)CO)C(=O)c2cc(NS(=O)(=O)c3ccc(Cl)cc3)ccc2O1	2	91*	5	9	·	-82[16.7 µM]
Cc1ccc(S(=O)(=O)N2CCN(S(=O)(=O)c3ccccc3)C2c2ccc(N(C)C)cc2)cc1 (centres undefined)	5	22	-7	·	·	53*
O=C(NC1CCCN(Cc2ccc(Cl)cc2)C1)c1ccccc1C(F)(F)F (centres undefined)	1	13	47*	-3	0	-6
SMILES	FN deposit inh	PAX8 inh HTS	PGC1a acetyl inh	EWS-Fli inh	FGF22 binding	HIV Env fusion
COc1ccccc1-c1cn(CC[C@H]2CC[C@@H](NC(=O)C3CCCC3)[C@H](CO)O2)nn1	-5	·	-8	-1	·	·
O=C(Cn1ccccc1=S)c1ccc(Cl)c(Cl)c1	-8	-7	1	7	0	8
Cc1ccc(O)c(NC2=C(Cl)C(=O)N(Cc3ccccc3)C2=O)c1	-7	31	·	10	0	9
CS(=O)(=O)N(CC(=O)NCC1CCCO1)c1cccc(Cl)c1 (centres undefined)	0	22	7	-1	44*	3
CCN1C(=O)C(C)C=C(C)C=C1C (centres undefined)	2	-14	11	2	44*	·
COc1cccc(CNC(=O)[C@@H]2[C@@H](CO)[C@@H]3Cn4c(cccc4=O)[C@H]2N3C(=O)C2CC2)c1	·	·	·	-3	0	·
CO[C@H]1CN(C)C(=O)c2ccc(NC(=O)C3CC3)cc2OC[C@H](C)N(Cc2cncnc2)C[C@H]1C	-4	·	-48	-5	·	·
Cc1ccc(-c2nc(CSCC(=O)N3CCN(c4ccccn4)CC3)c(C)o2)cc1	0	45	3	21	0	57*
c1ccc(-c2sc3ccccc3c2-c2ccc(OCCN3CCCC3)cc2)cc1	-9	-6	·	45	0	6
Cc1cccc(-c2ccc([C@H]3[C@@H](CO)N4CCCCN(S(=O)(=O)c5cccc(C)c5)C[C@@H]34)cc2)c1	·	96*	-7	5	0	·
Cc1cc([N+](=O)[O-])ccc1N1C(=O)c2ccc(C(=O)Nc3ccccc3C(=O)O)cc2C1=O	·	-1	·	3	1.6*	24
CC(=O)N1C[C@@H]2C(c3ccccc3)[C@H](C1)N2CC(F)(F)F (some centres undefined)	9	·	·	·	·	·
COCC(=O)N1[C@@H]2CN(C(=O)c3ccccc3)c3ccccc3[C@@H]2[C@@H]1CO	·	-20	-3	4	-1	·
CCOC(=O)C1=C(C)NC2=C(C(=O)CCC2)C1c1cn(Cc2ccc(Cl)cc2Cl)nc1-c1ccccc1 (centres undefined)	0	26	-2	·	·	121*
C[C@H](CO)N1C[C@H](C)[C@H](CN(C)Cc2ccc(C(F)(F)F)cc2)OCCCC[C@H](C)Oc2ccc(NC(=O)c3ccccc3)cc2C1=O	·	90*	-4	29	0	13[16.7 µM]
Cc1ccc(NC(=O)CN(C)C(=O)c2ccc(S(=O)(=O)N(C)c3ccccc3)cc2)cc1	7	17	10	6	43*	0
CCC(=O)N(C)C[C@H]1Oc2ncc(/C=C/c3ccccc3)cc2C(=O)N([C@@H](C)CO)C[C@@H]1C	7	·	-1	6	0	-17[16.7 µM]
CC(C)(C)c1ccc(OCCNC(=O)Cc2ccc(F)cc2)cc1	-3	1	·	0	1.6*	29
CN(C)C(=O)c1cc(C(=O)c2ccccc2Cl)c[nH]1	2	-31	-2	-26	43*	14
C[C@@H]1CN([C@H](C)CO)C(=O)c2cc(NC(=O)Cc3cn(C)c4ccccc34)ccc2O[C@@H]1CN(C)C(=O)Nc1ccc2c(c1)OCO2	·	·	-7	-60	-1	·
COc1ccc2c3c(n(C)c2c1)[C@@H](CO)N(C(C)=O)CC31CCN(S(=O)(=O)c2ccccc2)CC1	·	·	1	-3	0	·
CN(C)CC(C(=O)c1ccccc1)c1ccccc1 (centres undefined)	·	·	139*	·	·	·
O=C1C=CCCN1C(=O)/C=C/c1cccc(C(F)(F)F)c1	·	19	78*	62*	-1	-264[16.7 µM]
